This passage reports IC50 results from ChEMBL document CHEMBL3085674, “Synthesis of some dihydropyrimidine-based compounds bearing pyrazoline moiety and evaluation of their antiproliferative activity” (Eur J Med Chem, 2013).

Holding throughout (type): functional, cell-based
The subject of one experiment is HT-29. The experiment can be described thus: Antiproliferative activity against human HT-29 cells after 72 hrs by cell titer glo assay. The following applies: HT-29, 72 h. Summed up: (§1)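 ATCC tumour cells kept in RPMI 1640 with 5% FBS, 2 mM glutamine, streptomycin and amphotericin at 37 °C, 5% CO2. Cells were trypsinised at 70–90% confluence and used only at >95% Trypan blue viability. Seeded at 5000 cells/well, rested 18–24 h, then dosed from DMSO stocks (0.1% DMSO final). ATP luminescence was read after 72 h. IC50 came from dose–response curves of 8 concentrations, four replicates each.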
Background: In ATP-based viability assays light output follows the ATP content of the culture.

A further experiment concerns A549. Kind of experiment: Antiproliferative activity against human A549 cells after 72 hrs by cell titer glo assay. The following applies: A549, 72 h. Summed up: as §1
In a further experiment the test system is MDA-MB-231. The experiment can be described thus: Antiproliferative activity against human MDA-MB-231 cells after 72 hrs by cell titer glo assay. The following applies: MDA-MB-231, 72 h. Summed up:
as §1

Another experiment deals with MCF7. The experiment can be described thus: Antiproliferative activity against human MCF7 cells after 72 hrs by cell titer glo assay. The conditions noted are these: MCF7, 72 h. Summed up: as §1

Take `COc1cccc2c1C(=O)c1c(O)c3c(c(O)c1C2=O)C[C@@](O)(C(=O)CO)C[C@@H]3O[C@H]1C[C@H](N)[C@H](O)[C@H](C)O1` [DOXORUBICIN]: the IC50 in the experiment on HT-29 was 2.75 µM; in the experiment on A549, 3.13 µM.
Turning to `Cn1c(N2N=C(c3ccccc3)CC2c2ccccc2)nc(-c2ccccc2)c(C#N)c1=O` (stereo unspecified), the IC50 with MDA-MB-231 worked out at 3.99 µM; with MCF7, 35.4 µM; with HT-29 it was 2.49 µM; with A549, 52.9 µM.
For the compound `COc1ccc(C2CC(c3ccc(Cl)cc3)=NN2c2nc(-c3ccccc3)c(C#N)c(=O)n2C)cc1` (stereo unspecified), the 50% inhibitory concentration (IC50) with MDA-MB-231 was determined as 11.1 µM; in the experiment on MCF7 it was 4.8 µM; in the experiment with HT-29 it was 9.12 µM; with A549, 6.07 µM.
For `Cn1c(N2N=C(c3ccccc3)CC2c2ccccc2)nc(-c2ccc(Cl)cc2)c(C#N)c1=O` (stereo unspecified), the IC50 with MDA-MB-231 amounted to 29.1 µM; with MCF7, 34.4 µM; in the experiment with HT-29, 19.5 µM; with A549, 28.1 µM.
With `Cn1c(N2N=C(c3ccccc3)CC2c2ccc(F)cc2)nc(-c2ccccc2)c(C#N)c1=O` (stereo unspecified), the concentration for half-maximal inhibition (IC50) was found to be 11.8 µM with MDA-MB-231, 38.1 µM in the experiment on MCF7, 8.15 µM in the experiment with HT-29 and 39.2 µM with A549.
`COc1ccc(C2=NN(c3nc(-c4ccc(Cl)cc4)c(C#N)c(=O)n3C)C(c3ccc(OC)cc3)C2)cc1` (stereo unspecified): the IC50 in the experiment on MDA-MB-231 came out at 28.3 µM; in the experiment on MCF7 it was 99.8 µM; in the experiment with HT-29, 18.2 µM; with A549 it was 39.7 µM.
Turning to `COc1ccc(C2CC(c3ccc(Cl)cc3)=NN2c2nc(-c3ccc(Cl)cc3)c(C#N)c(=O)n2C)cc1` (stereo unspecified), the half-maximal inhibitory concentration (IC50) stood at 24.8 µM in the experiment with MDA-MB-231, 27.3 µM in the experiment with MCF7, 15.1 µM in the experiment on HT-29 and 35.6 µM in the experiment with A549.
The corresponding values for `Cn1c(N2N=C(c3ccc(Cl)cc3)CC2c2ccccc2)nc(-c2ccc(Cl)cc2)c(C#N)c1=O` (stereo unspecified) are 12.4 µM, 25.3 µM, 8.72 µM and 43.9 µM.
With `Cc1ccc(C2=NN(c3nc(-c4ccc(Cl)cc4)c(C#N)c(=O)n3C)C(c3ccc(F)cc3)C2)cc1` (stereo unspecified), the concentration for half-maximal inhibition (IC50) came to 19.3 µM with MDA-MB-231, 116 µM with MCF7, 10.5 µM in the experiment on HT-29 and 35.6 µM with A549.
On to `COc1ccc(C2CC(c3ccccc3)=NN2c2nc(-c3ccccc3)c(C#N)c(=O)n2C)cc1` (stereo unspecified), for which the IC50 is 12.8 µM in the experiment with MDA-MB-231, 18 µM with MCF7, 14.7 µM in the experiment on HT-29 and 1.76 µM in the experiment with A549.
Taken in the same sequence, the figures for `Cc1ccc(C2=NN(c3nc(-c4ccccc4)c(C#N)c(=O)n3C)C(c3ccc(F)cc3)C2)cc1` (stereo unspecified) were 5.1 µM, 23.1 µM, 4.62 µM and 2 µM.
For the compound `COc1ccc(C2CC(c3ccccc3)=NN2c2nc(-c3ccc(Cl)cc3)c(C#N)c(=O)n2C)cc1` (stereo unspecified), the half-maximal inhibitory concentration (IC50) with MDA-MB-231 came to 19.5 µM; in the experiment on MCF7, 52.4 µM; with HT-29, 11 µM; with A549, 23.8 µM.
`Cn1c(N2N=C(c3ccccc3)CC2c2ccc(F)cc2)nc(-c2ccc(Cl)cc2)c(C#N)c1=O` (stereo unspecified): the IC50 in the experiment with MDA-MB-231 turned out to be 20.9 µM; in the experiment on MCF7 it was 36.8 µM; in the experiment with HT-29 it was 13.7 µM; with A549, 27.8 µM.
Regarding `Cn1c(N2N=C(c3ccccc3)CC2c2ccc(Cl)cc2)nc(-c2ccc(Cl)cc2)c(C#N)c1=O` (stereo unspecified), the IC50 in the experiment with MDA-MB-231 amounted to 25.1 µM; in the experiment on MCF7, 46.3 µM; in the experiment with HT-29 it was 15 µM; in the experiment with A549, 24.7 µM.
In the case of `Cn1c(N2N=C(c3ccc(Cl)cc3)CC2c2ccccc2)nc(-c2ccccc2)c(C#N)c1=O` (stereo unspecified), the IC50 was 10.6 µM in the experiment with MDA-MB-231, 12.2 µM in the experiment with MCF7, 6.6 µM with HT-29 and 26.9 µM with A549.
As for `COc1ccc(C2=NN(c3nc(-c4ccccc4)c(C#N)c(=O)n3C)C(c3ccc(OC)cc3)C2)cc1` (stereo unspecified), the IC50 came to 16.2 µM in the experiment with MDA-MB-231, 127 µM in the experiment with MCF7, 9.42 µM in the experiment with HT-29 and 26.5 µM in the experiment on A549.
Taken in the same sequence, the figures for `Cn1c(N2N=C(c3ccccc3)CC2c2ccc(Cl)cc2)nc(-c2ccccc2)c(C#N)c1=O` (stereo unspecified) were 28 µM, 3.28 µM, 19.2 µM and 3.25 µM.

As usually defined, the IC50 is the concentration at which inhibition is half-maximal. Low readings indicate inhibition by little substance, high ones a need for much substance.
